Variants at the floor of the assay were thinned out.
B1: tRNA (parent)
chain: GUUCCGUUGGCGUAAUGGUAACGCGUCUCCCUCCUAAGGAGAAGACUGCGGGUUCGAGUCCCGUACGGAACG

Variants of: B1
Experiment: yeast fitness relative to wild type (ratio to wild type); higher = fitter; tRNA-Arg(CCU), competitive growth, 37 C, YPD
Outline: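 The tRNA-Arg(CCU) gene variants were made by chemical synthesis with a 3% per-site mutation rate at 69 sites and inserted at the native genomic locus of Saccharomyces cerevisiae. After pooling, the strains were competed in YPD at 37°C for 24 hours in six parallel replicates. Gene amplicons from the start population and each end population were read by 100-nucleotide paired-end sequencing, and Darwinian fitness relative to wild type was taken from genotype frequency changes. Genotypes needed ≥ 100 starting reads, and estimates < 0.5 were set to 0.5.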

Going from GUUCCGUUGGGGGAAUGGUAACGCGUCUCCCUCCUAAGGAGAAGACUGCGGGUUCAAGUCCCGUACGGCACG to GUUCCGUUGGGGUAAAGGUAACGCGUCUCCCUCCUAAGGAGAAGACUGCGGGUUCGAGUCCCGUGCGGAACG, the yeast fitness rises from no more than 0.5 to 0.567.

Compared with GUUCCGUUGGGGUAAUGGUAACGCGUCUCCCUCCUAAAGAGAAGACUGCGGGUUCGAGUCCCGUACGGAACG, GUUCCGUUGGGGUAAUGGUAACGCGUCUCCCUCCUAACGAGAAGACUGCGGGUUCGACUCCCGAACGGAACG is lower in yeast fitness: 0.63 for the first, no more than 0.5 for the second.

First: GUUCCGUUGGGGUAAUGGUAACGCGUCUCCCUCCUAAGGAGAACACUGCGGGUUCGCGUCCCGUACGGAACG
Second: GUUCCGUUGGGGUAAUGGUAACGCAUCUCUCUCCUACGGAGAAGAUUGCGGGUUCGAGUCCCGUACGGAACG
The yeast fitness of the first is lower: no more than 0.5 for the first, 0.568 for the second.

Going from GUUCCGUUGGGGUAAUGGUAACCCGUCUCCCUCCUGGGGAGAAGACUGCGGGUUCGAGUCCCGUACGGAGCG to GUUCCGUUGGGGUAAUGGUAACGCGUCUCCCUCCUAAGGAGAAGACUGCGGGUUCGAGUCCCGUACGAGACG, the yeast fitness falls from 0.55 to no more than 0.5.

GUUCCGUUGGGGUAAUGGUAACGCGUCUCCCUCCUAAGGAGAAGACUGCGGGUUCGAGUCCCCUACCGAACG and GUUCCGUUGGGGUAAUGGUAACGCGUCUCCCUCCUAAGGAGAAGACUGCGGCUUCGAGUCCCGUACCGAACG cannot be ordered by yeast fitness: no more than 0.5 for the first, no more than 0.5 for the second.

First: GUUCCGUUGGGGUAAUGGUAACGCGUCUCCCUCCUAAGGAGAAGACUGCAGGUUCGAGUCCCGUAGGGAACG
Second: GUUCCGUUGGGGUAAUGGUAACGCGUCUCCCUCCUAAGGAGAAGACUGCGGGUUCGAGUCCCGUACUGCACG
The yeast fitness of the first is lower: no more than 0.5 for the first, 0.528 for the second.

GUUCCGUUGGGGGAAUGGUAACGCGUCUCCCUCCUAAGGAGAAGACUGCGGGUUCGAGUCUCGUACGGAACG and GUUCCGUUGGGGGAAUGGUAACGCGUCUCCCUCCUAAGGAGAAGACUGCGGGUUCGAGUCCCAUACGGAACG cannot be ordered by yeast fitness: no more than 0.5 for the first, no more than 0.5 for the second.

GUUCCGUUGGGGUAAUGGUAACGCGUCUCCCUCCUAAGGAGAAGACUACGGGUUCGAGUCCCAUCCGGAACG and GUUCCGUUGGGGCGAUAGUAACGCGUCUCCCUCCUAAGGAGAAGACUCCGGGUUCGAGUCCUGUAGGGAGCG cannot be ordered by yeast fitness: no more than 0.5 for the first, no more than 0.5 for the second.

GUUCCGUUGGGGUAAAGGUAAUGCGUCACCAUCCUAAGGAGCAGUCUGCGAGUUCGAGUCCCGAACGGAACG and GUUCCGUUGGGGUAAUGGUAACGCGUCUCCCUCCUAAGGAGAAGACUGCGGAUUCGAGUCCCGUACGGCACG cannot be ordered by yeast fitness: no more than 0.5 for the first, no more than 0.5 for the second.

Going from GUUCCGUUGGGGUAAAGGUAACGCGUCUCCCUCCUAAGGAGAAGACUGCGGGUUCGAGUCCCGUACGGAUCG to GUUCCGUUGGGGUAAUGGUAACACGUCUCCCUCCUAAACAGAAGACUGCAGGUUCCAGUCCCGUACGGAACG, the yeast fitness rises from 0.553 to 0.613.

Compared with GUUCCGUUGGGGUAAUGGUAACGCGUCUCCCUCCUAAGGAGAAGACUGCGGGUUCGAAUCCCGUACGGUACG, GUUCCGUUGGGGUAAUGGUAACCCGUCUCCCUCCUAGGGAGAAGACUGUGGGUUCGAGUCUCGUACGGAACG is lower in yeast fitness: 0.571 for the first, no more than 0.5 for the second.

First: GUUCCGUUGGGGUAAUGGUAACCCGUCUCCCUCCUUAGGAGAACACUGCGGGUUCGAGUCCCGUACGGAACG
Second: GUUCCGUUGGGGUAAUGGUAACGCGUCUCCCUCCUAAGGAAAACACUGCGGGUUCGAGUCCCGUAGGGAACG
The yeast fitness of the first is higher: 0.748 for the first, no more than 0.5 for the second.

Compared with GUUCCGUUGGGGUAAAGGUAACGCGUCUCCAUCCUAAGGAGGAGACUGCGGGUUCGAGUCCCGUACGGAACG, GUUCCGUUGGGGUAAUGGUAACGCGUCUCCCUCCUAAGGAAAAGACAGUGGGUUCGAGCCCCGUACCGAUCG is lower in yeast fitness: 0.573 for the first, no more than 0.5 for the second.

GUUCCGUUGGGGUAAUGGUAACGCCUCUCCCUCCUAAGGAGAAGACUCCGCGUUCGAGUCCCGUAAGGAACG and GUUCCGUUGGGGUAAUGGUAACGCGUCUCCCUCCUAAAGAGAAGACUGCGGGUUCGAAUUCCGUACGGAACG cannot be ordered by yeast fitness: no more than 0.5 for the first, no more than 0.5 for the second.

First: GUUCCGUUGGGGUAAUGGUAACGCGUCUCCCUCCUAAAGAGAAGACUGCGGGUUCGAGUCCCGUAUGGAACG
Second: GUUCCGUUGGGGUAAUGGUAACACGUCUCCCUCCUAAGGAGAAGAAUGCGGGUUCGAGUCCCGUACGUAACG
The yeast fitness of the first is lower: no more than 0.5 for the first, 0.566 for the second.

Going from GUUCCGUUGGGGUAAAGGUAACGCGUCUCCCUCCUAAGGAGAAGACUGCGGGUUCGAGUCCCGUACGGAACG to GUUCCGUUGGGGUAAAGGUAACGCGUCUUCCUCCUAAGGAGAAGACUGCGGGUUCGAGUCCCGUAAGGAACG, the yeast fitness falls from 0.666 to no more than 0.5.

Going from GUUCCGUUGGGGGAAUGGUAACGCGUCUCUCUCCUAGGGUGAAGACUGCGGGUUCGUGUCCCGUACGGAACG to GUUCCGUUGGGGUAAUGGUAACGCGUCUCCCUCCUAAGGAGAAGACUGCGGGUUCGACUCCCGUACGGAACG, the yeast fitness rises from no more than 0.5 to 0.589.

Compared with GUUCCGUUGGGGUAAUGGUAACGCGUCUCCCUCCUAAGGAGAAGACUGCGGGUUCGAGUCCCGUACCGAACG, GUUCCGUUGGGGUAAAGGUAACGCGUCUCCCUCCUAAGGAGAAGACUGAGGGUUCGAGUCCCGUACGGAACG is lower in yeast fitness: 0.581 for the first, no more than 0.5 for the second.

Going from GUUCCGUUGGGGUAAUGGUAACCCGUCUCCCUCCUUAGGAGAACACUGCGGGUUCGAGUCCAGUACGGAACG to GUUCCGUUGGGGUAAUGGUAACGCGUCUCCCUCCUAAGGAGAAGACUGCAGGUUCGAGUCUCGUACGGAACG, the yeast fitness rises from no more than 0.5 to 0.566.

First: GUUCCGUUGGGGUAAUGGUAACGCAUUUCCCUCCUAAGGAGAAGACUGCGGGUUCGAGUCCCGUACGGAACG
Second: GUUCCGUUGGGGUAAUGGUAACGCGUCUCCCUCCUAAGGAGAAGACUACGGGUUCGAGUCCCGUUCGGAACG
The yeast fitness of the first is higher: 0.687 for the first, 0.525 for the second.

Going from GUUCCGUUGGGGUAAUGGUAACGCGUCUCCCUCCUAAGGACCUGACUGCGGGUUCGAGUCCCGUACGGAACG to GUUCCGUUGGGGUAAAGGUAUCCCGUCUCCCUCCUAAGGAGAAGACUGCGGGUUCGAGUCCCGUACGGAACG, the yeast fitness rises from no more than 0.5 to 0.665.

Compared with GUUCCGUUGGGGUAAUGGUAACGCGUCUCCCUCCUAAGGAGAACACUGCGGGUUCGCGUUCCGUACGGAACG, GUUCCGUUGGGGUAAUGGUAACGCGUCUCCCUCCUAAAGAGAAGACUGCGGGUUCGAGUCGCGUACGGAACG is lower in yeast fitness: 0.518 for the first, no more than 0.5 for the second.

GUUCCGUUGGGGUAAUGGUAACGCAUCUCCCUCCCUAGGAGAAGACUGCGGGUUCGAGUCCCGUACGGAACG and GUUCCGUUGGGGUAAUGGUAACCCGUCUCCCUCCGAAGCAGAAGACUGCCGGUUCGAGUCCCGUAAGGAACG cannot be ordered by yeast fitness: no more than 0.5 for the first, no more than 0.5 for the second.

GUUCCGUUGGGGUAAUGGUAACGCGUCUCCCUCCUAAGCAGAAGACCGCGGGUUCGAGUCCCGUACGCAACG and GUUCCGUUGGGGGAAUGGUAACGCGUCUCCCUCCUAAGGAGAAGACUGCGGGUUCGAGUCCCGUCCGGAACG cannot be ordered by yeast fitness: no more than 0.5 for the first, no more than 0.5 for the second.

First: GUUCCGUUGGGGUAAAGGUAACGCGUCUCACUCCUAAGGAGAAGACUGCGGGUUCGAGUCCCGUACGGAACG
Second: GUUCCGUUGGGGGAAUGGUAACGCGUCUCCCUCCUAAGGAGAAGACUGCGGGUUCGAGUUCCGUACGGAACG
The yeast fitness of the first is higher: 0.583 for the first, no more than 0.5 for the second.

GUUCCGUUGGGGUAAAGGUAACGUGUCUCCCUCCUAAGGAGAAGACUGCCGGUUCGAGUCCCGUAUGGAACG and GUUCCGUUGGGGUAAAGGUAACGCGUCUCCCUCCUAAGGAGAAGACUCCGGGUUCGUGUCCCGUACGGAACG cannot be ordered by yeast fitness: no more than 0.5 for the first, no more than 0.5 for the second.

GUUCCGUUGGGGCAAUGGUAACGCGUAUCCCUCCAAAGGAGAAGACUACGGGUUCGAGCCCCGUACGGAACG and GUUCCGUUGGGGUAAUGGUAACGCGUCUCCCUCCUAAGGAGAAGACUGCGGGUUCAAGUCCUGUACGGAACG cannot be ordered by yeast fitness: no more than 0.5 for the first, no more than 0.5 for the second.

Compared with GUUCCGUUGGGGGAAUGGUAGCGCGUCUCCCUCCUAAGGAGAAGACUGCGGGUUCGAGUCCCGUGCGGAACG, GUUCCGUUGGGGUAAAGGUAACGCGUCUUCCUCCUAAGGAGAAGACUGCGGGUUCGAGUCCCGUACGGCACG is higher in yeast fitness: no more than 0.5 for the first, 0.538 for the second.

GUUCCGUUGGGGGAAUGGUAACGCGUCUCCCUCCUAAGGAGAAGACUGCGGGUUGGAGUCCCGUAUGGAACG and GUUCCGUUGGGGUAAUGGUAACGCGUCUCCCUCCUAAGACGAAGACUGCGGGUUCGAGUUCCGUACGUAACG cannot be ordered by yeast fitness: no more than 0.5 for the first, no more than 0.5 for the second.

GUUCCGUUGGGGUAAAGGUAACGCGUCUCCCUCCUAAGGAGGAGACUGCGGGUUCGUGUCCCGUACGGAACG and GUUCCGUUGGGGUAAUGGUAACGCGUCUCCCUCCUAAGGAGAAGACUGCGGGUUCCAGUCCCGUACUGAACG cannot be ordered by yeast fitness: no more than 0.5 for the first, no more than 0.5 for the second.

Going from GUUCCGUUGGGGUAAUGGUAACGCGUCUCCCUCCUAAGGAAAAGACUGCGGGUUCGAGUCCCGUACGGAACG to GUUCCGUUGGGGUAAUGGUAACGCGUCUCCCUCCUAAGGAGAAGACUGCGGGUUCGAGUCCCAUACGGAACG, the yeast fitness rises from 0.586 to 0.605.

First: GUUCCGUUGGGGUAAUGGUAACGCGUCUCCCUCCUAAGGAGAAGACUGCGGGUUCGAGUCCCCUACGGAACG
Second: GUUCCGUUGGGGUAAAGGUAACGCGUCUCACUCCUAAGGAGAAGACUGCGGGUUCGAGUCCCGUACGGCACG
The yeast fitness of the first is higher: 0.543 for the first, no more than 0.5 for the second.

Compared with GUUCCGUUGGGGUAAUGGUAACGCGUCUCCCUCCUAAGGAAAAGACUGCGGGUUCGAGUCCCGUACGGAGCG, GUUCCGUUGGGGUAAUGGUAACGCGUCUCCCUCCUAAGGAGAAGACUGCGUGUUCGAGUCCCGUACGGAACG is higher in yeast fitness: no more than 0.5 for the first, 0.601 for the second.

GUUCCGUUGGGGUAAAGGUAGCGUGUCUCCCUCCUAAGGAGAAGACUGCGGGUUCGAGUCCCGUACGGAACG and GUUCCGUUGGGGUAAAGGUAAUGCGUCUCCCUCCUAAGGAGAAGACUGCGCGUUCGAGUUCCGUACAGAACG cannot be ordered by yeast fitness: no more than 0.5 for the first, no more than 0.5 for the second.

Compared with GUUCCGUUGGGGUAAAGGUAACGCGUCUCCCUCCUAAGGAGAAGACUGCGGGUUCGAGUCCCGUACAGAACG, GUUCCGUUGGGGUAAUGGUAACGCGUCUCCCUCCUAAGGAGAAGACUGCGGGUUCGAGUCCCGUACGAAACG is higher in yeast fitness: 0.536 for the first, 0.64 for the second.

Going from GUUCCGUUGGGGUAAUGGUAACGCGUCUCCCUCCUAAGGAGAAGACUGCGCGUUCGAGUCCCGUGCGGAACG to GUUCCGUUGGGGUAAAGGUGACGCGUCUCACUCCUAAGGAGAAGACUGCGGGUUCGAGUCCCGUACGGAACG, the yeast fitness falls from 0.616 to no more than 0.5.

GUUCCGUUGGGGUAAUGGUAACGCGUCUCCCUCCUAAGCAGAAGACUGCGGGUUCCAGUCUCGUACGGAACG and GUUCCGUUGGGGUAAUGGUAACGCGUCUCCCUCCUAAGCAGAAGACCGCGGGUUCGAGUCCCGUACGGAACG cannot be ordered by yeast fitness: no more than 0.5 for the first, no more than 0.5 for the second.

With GUUCCGUUGGGGUAAUGGUAACGCGUCUCCCUCCUAAGGAAAAGACUGCGGGUUCGAGUCCCGUACUCAACG the yeast fitness was 0.569.
